# Experimental data taken from article PMC7966865 (Molecular Metabolism, 2021).
# B1: FGF21: Human recombinant FGF21 (Sino Biological), fibroblast growth factor 21 (protein, UniProt Q9NSA1 29-209, looked up)
# Fibroblast growth factor 21: HPIPDSSPLLQFGGQVRQRYLYTDDAQQTEAHLEIREDGTVGGAADQSPESLLQLKALKPGVIQILGVKTSRFLCQRPDGALYGSLHFDPEACSFRELLLEDGYNVYQSEAHGLPLHLPGNKSPHRDPAPRGPARFLPLPGLPPALPEPPGILAPQPPDVGSSDPLSMVGPSQGRSPSYAS
# How the values were obtained:
# [1] = test system: liver-specific Foxo1 knockout (LKO) mice; assay: Pyruvate tolerance test; type: in vivo, mouse; conditions: three doses
# Outline: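 Liver-specific Foxo1 knockout mice (Albumin-Cre; Foxo1 flox/flox), male and female, were randomized by body weight and fed glucose. They received three oral doses of test compound at 10 ml/kg (8 am, 5 pm, 8 am), at 16 mg/kg in Optiform Select #8 or 30 mg/kg in 5% DMSO/95% PEG-400. After fasting, they were given sodium pyruvate 2 g/kg i.p. in saline. Tail glucose was read at 0–120 min. N = 7–15; tested once.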
# [2] = test system: normal C57 mice / control mice (Foxo1 flox/flox); assay: Pyruvate tolerance test; type: in vivo, mouse
# [3] = test system: endogenous FOXO1 target gene expression (G6pc, Pck1, Foxo1 mRNA) in primary hepatocytes; assay: cAMP/Dex-induced gene expression; type: cell-based; conditions: primary mouse hepatocytes, insulin 100 nM, 6 h; for cAMP/Dex-induced G6pc mRNA expression / cAMP/Dex-induced Pck1 mRNA expression: FOXO1 inhibitors 10 μM; for effect on Foxo1 mRNA levels: cAMP + Dex, compound 10 10 μM
# Outline: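 Hepatocytes from 8–10-week-old male C57/BL6 mice, plated on collagen at 200,000 cells/well, recovered 4–5 h, then serum-reduced (1% FBS M199, G418) 15–16 h. Stimulation: cAMP 100 μM + dexamethasone 1 μM, with test compound (10 μM, or 10 nM–10 μM). q-RT-PCR normalized to Ppia. For IC50: 0% = unstimulated, 100% = cAMP + Dex; 3–6 wells/concentration; 4 experiments pooled; 4-parameter fit.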
# Cell viability = type: cell-based; conditions: human
# Outline: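 HEK293 cells were seeded overnight in EMEM with 1% FBS and then transfected for reporter assays. Test compound was added right after transfection as a 10-point half-log dilution in duplicate, at 0.5% final DMSO. After 24 h at 37 °C, medium taken off the cells was assayed for lactate dehydrogenase activity by LDH-Glo luminescence. At least two independent experiments were run.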
# db/db mice = assay: Chronic study in db/db mice; type: in vivo, mouse; conditions: for ALT / AST: 6-h-fasted plasma; for hepatic histology (H&E): after 10 days of treatment; for glucose levels during ITT: day 9, i.p. insulin 0.75U/kg, all time points; for HOMA-IR index (worsening of insulin resistance over the study) / HOMA-β: calculated from fasting glucose and insulin
# Outline: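 Male db/db mice (C57BL/6J background), 6–7 weeks old, were acclimated for 2 weeks and randomized by weight and glucose. They received vehicle, test compound or rosiglitazone (10 mg/kg in 0.5% methylcellulose) orally for 10 days. Body weight was recorded each morning before dosing. 6-h-fasted glucose and ELISA insulin on days 0, 5 and 10 gave HOMA-IR and HOMA-β. Fasted plasma ALT/AST were measured colorimetrically. N = 6–8.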
# Mouse PK = type: in vivo
# Outline: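 Male ICR mice (N = 3 per route) were dosed with test compound in Solutol HS-15:saline (5:95 v/v), i.v. at 1 mg/kg or p.o. at 10 mg/kg. Blood was sampled at 0.083–24 h (8 time points) and processed to plasma. Plasma levels were measured by LC-MS/MS and used to calculate PK parameters.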
# [4] = test system: STZ-induced diabetic mice; assay: Chronic study in streptozotocin; type: in vivo, mouse
# Outline: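 Male C57BL/6J mice received STZ 50 mg/kg i.p. in citrate buffer pH 4.5 for 5 days, until glucose reached 300–450 mg/dL, then were randomized. Human recombinant FGF21 was given s.c. at 0.45 mg/kg daily from day 1. Test compound in Solutol HS-15:saline (5:95) was given p.o. at 32 mg/kg/dose twice daily from day 4. Readings: 6-h-fasted plasma TG (colorimetric), body weight change day 10 vs day 0, and day-11 perigonadal fat weight. N = 5–6.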
# pCMV-Rluc = assay: Non-specific activity: constitutive pCMV-Rluc reporter in HEK293 cells; type: cell-based; conditions: Homo sapiens, HEK293, read-out: Non-specific activities pCMV-Rluc IC50
# Outline: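 HEK293 cells in EMEM with 1% FBS were co-transfected with IRE-firefly luciferase, constitutive CMV-Renilla luciferase and a forkhead factor or RFP control plasmid. Test compound was added immediately as a 10-point half-log series in duplicate, at 0.5% final DMSO. After 24 h, lysates were read by Dual-Glo luciferase. Relative IC50 came from a four-parameter fit, with at least two independent experiments.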
# pGK-FFluc = assay: Non-specific activity: constitutive pGK-FFluc reporter in HEK293 cells; type: cell-based; conditions: Homo sapiens, HEK293, read-out: Non-specific activities pGK-FFluc IC50
# Outline: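 In the wild-type FOXO1 format, HEK293 cells in EMEM with 1% FBS were co-transfected with IRE-NanoLuc, constitutive pGK-firefly luciferase and the FOXO1-WT plasmid. Test compound was dosed right after transfection as a 10-point half-log series in duplicate, at 0.5% final DMSO. After 24 h, lysates were read by Nano-Glo Dual-Luciferase. Relative IC50 came from a four-parameter fit, with at least two experiments.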
# [5] = male, ICR, mouse, plasma, iv, 1 mg/kg
# [6] = male, ICR, mouse, plasma, po, 10 mg/kg
molecule,measurement,setting,value
"CCn1cc(C(=O)O)c(=O)c2c(N)c(F)c(NC3CCCCC3)cc21 [AS1842856, reference compound]",glucose levels during PTT,"[1]; liver Foxo1 knockouts, 30 mg/kg/dose p.o.",reduced glucose levels
same,glucose excursion during PTT,"[2]; 4-h-fasted mice, higher dose level (30 or 100 mg/kg/dose tested) p.o.",significantly lowered glucose excursion
same,glucose levels during PTT,"[2]; overnight-fasted C57 mice and control mice, 30 mg/kg p.o., three doses",able to reduce glucose levels
same,cAMP/Dex-induced G6pc mRNA expression,[3],significantly suppressed
same,cAMP/Dex-induced Pck1 mRNA expression,[3],significantly suppressed
"CN1CCN(c2ccc(C(=O)Nc3cc(-c4nc5ccccc5[nH]4)n[nH]3)cc2)CC1 [Compound 10, N-[3-(1H-1,3-benzodiazol-2-yl)-1H-pyrazol-5-yl]-4-(4-methylpiperazin-1-yl)benzamide]",CC50 at 24 h,Cell viability,> 24 µM
same,glucose levels during PTT,"[1]; LKO mice, 16 mg/kg/dose p.o.",failed to reduce glucose levels
same,reduced food intake (trend),"db/db mice; db/db mice, follow-up study, vs vehicle",12%
same,plasma TG,"db/db mice; male db/db mice, 6-h-fasted",no significant effects
same,plasma total cholesterol (TC),"db/db mice; male db/db mice, 6-h-fasted",no significant effects
same,ALT,db/db mice; male db/db mice,not affected
same,AST,db/db mice; male db/db mice,not affected
same,hepatic histology (H&E),db/db mice; male db/db mice,no apparent effect
same,glucose levels during ITT,db/db mice; male db/db mice,significantly reduced glucose levels
same,blood glucose,"db/db mice; male db/db mice, p.o. twice daily, ten days",reduced blood glucose to an extent similar to the PPARγ agonist rosiglitazone
same,weight loss (trend),"db/db mice; male db/db mice, ten days",5%
same,insulin levels,"db/db mice; male db/db mice, ten days, 6 h fast",did not significantly affect
same,HOMA-IR index (worsening of insulin resistance over the study),"db/db mice; male db/db mice, ten days",staunched
same,HOMA-β,"db/db mice; male db/db mice, ten days",tended to be improved
same,CL,"Mouse PK; male ICR mice, IV 1 mg/kg",22.7 mL/kg∗min
same,AUCinf,"Mouse PK; male ICR mice, IV 1 mg/kg, plasma",1.86 μM∗h
same,AUCinf,"Mouse PK; male ICR mice, PO 10 mg/kg, plasma",4.66 μM∗h
same,Vd,Mouse PK; [5],1.71 L/kg
same,half-life,Mouse PK; [5],73.8 min
same,bioavailability,"Mouse PK; male, ICR, mouse, plasma, oral, 10 mg/kg",25.5%
same,Cmax,Mouse PK; [6],1620 nM
same,Tmax,Mouse PK; [6],40.2 min
same,body weight,[4]; day 10 compared to day 0,trend toward reduced body weight
same,reduction in perigonadal fat pad weight,[4]; end of the study (day 11),> 50%
same,IC50,pCMV-Rluc,> 24 µM
same,glucose lowering during PTT,"[2]; normal C57 mice fasted overnight (16 h), 16 mg/kg p.o., three doses",ineffective at lowering glucose
same,effect on Foxo1 mRNA levels,[3],did not affect
same,cAMP/Dex-induced G6pc mRNA expression,[3],significantly suppressed
same,cAMP/Dex-induced Pck1 mRNA expression,[3],significantly suppressed
same,IC50,pGK-FFluc,> 10 µM
"CN(CCOc1ccc(CC2SC(=O)NC2=O)cc1)c1ccccn1 (centres unmarked) [rosiglitazone, reference compound]",plasma TG,"db/db mice; male db/db mice, 6-h-fasted",reduced plasma TG
same,ALT,db/db mice; male db/db mice,not affected
same,AST,db/db mice; male db/db mice,not affected
same,hepatic histology (H&E),db/db mice; male db/db mice,exacerbated hepatic steatosis
same,glucose levels during ITT,db/db mice; male db/db mice,significantly reduced glucose levels
same,body weight,"db/db mice; male db/db mice, rosiglitazone 10 mg/kg, ten days",weight gain
same,HOMA-IR index (worsening of insulin resistance over the study),"db/db mice; male db/db mice, ten days",staunched
same,HOMA-β,"db/db mice; male db/db mice, ten days",tended to be improved
insulin,effect on Foxo1 mRNA levels,[3],did not affect
same,cAMP/Dex-induced G6pc mRNA expression,[3],significantly suppressed
same,cAMP/Dex-induced Pck1 mRNA expression,[3],significantly suppressed
B1,plasma TG,[4]; 6-h fast,significantly reduced
